Assay results from ChEMBL document CHEMBL3352289, “Potent and selective MAO-B inhibitory activity: amino- versus nitro-3-arylcoumarin derivatives” (Bioorg Med Chem Lett, 2015).

Key:
[1] = molecular target: T1, Amine oxidase [flavin-containing] B (Homo sapiens, UniProt P27338); format: cell-based, BTI-TN-5B1-4
T1 sequence (P27338 whole entry): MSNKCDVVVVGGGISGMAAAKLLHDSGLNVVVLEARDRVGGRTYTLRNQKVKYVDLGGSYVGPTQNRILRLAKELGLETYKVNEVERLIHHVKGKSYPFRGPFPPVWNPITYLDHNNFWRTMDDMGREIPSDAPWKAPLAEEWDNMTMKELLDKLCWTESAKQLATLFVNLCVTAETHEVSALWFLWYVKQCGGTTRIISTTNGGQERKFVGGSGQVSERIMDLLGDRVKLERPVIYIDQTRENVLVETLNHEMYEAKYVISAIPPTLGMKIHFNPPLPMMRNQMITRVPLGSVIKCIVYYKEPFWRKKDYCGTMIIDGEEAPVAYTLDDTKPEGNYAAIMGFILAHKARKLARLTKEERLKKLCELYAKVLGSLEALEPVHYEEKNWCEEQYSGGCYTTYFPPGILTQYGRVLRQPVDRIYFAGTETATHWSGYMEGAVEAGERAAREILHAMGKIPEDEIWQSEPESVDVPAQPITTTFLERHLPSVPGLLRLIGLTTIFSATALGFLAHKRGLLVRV

[2] = molecular target: T2, Amine oxidase [flavin-containing] A (Homo sapiens, UniProt P21397); assay: Inhibition of human recombinant MAOA expressed in BTI-TN-5B1-4 cells using p-tyramine substrate assessed as reduction in H2O2 production; format: cell-based
T2 sequence (P21397 whole entry): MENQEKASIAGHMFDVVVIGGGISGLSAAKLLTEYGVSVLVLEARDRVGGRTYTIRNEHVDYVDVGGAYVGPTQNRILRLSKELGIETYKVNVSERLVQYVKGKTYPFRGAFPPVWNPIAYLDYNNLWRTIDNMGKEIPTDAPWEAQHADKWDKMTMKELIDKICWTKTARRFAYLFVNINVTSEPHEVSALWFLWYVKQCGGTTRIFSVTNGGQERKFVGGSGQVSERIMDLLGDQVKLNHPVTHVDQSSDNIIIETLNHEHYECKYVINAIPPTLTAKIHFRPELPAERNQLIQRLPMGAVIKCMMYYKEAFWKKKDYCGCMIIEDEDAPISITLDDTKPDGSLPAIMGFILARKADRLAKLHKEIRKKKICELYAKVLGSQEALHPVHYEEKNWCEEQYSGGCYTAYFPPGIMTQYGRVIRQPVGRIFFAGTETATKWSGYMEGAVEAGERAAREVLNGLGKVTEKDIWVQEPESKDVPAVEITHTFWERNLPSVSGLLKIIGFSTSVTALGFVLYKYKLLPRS

[3] = molecular target: T2, Amine oxidase [flavin-containing] A; assay: Inhibition of human recombinant MAOA expressed in BTI-TN-5B1-4 cells using p-tyramine substrate assessed as reduction in H2O2 production at 100 uM; format: cell-based; details: bti-tn-5b1-4, 100 µM
Homo sapiens = species: Homo sapiens; assay: Selectivity index, ratio of IC50 for human recombinant MAOA to IC50 for human recombinant MAOB
Method in brief: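 Ratio of IC50 (hMAO-A) to IC50 (hMAO-B). Both come from the Amplex Red/p-tyramine H2O2 assay with recombinant insect-cell microsomal isoforms. Each IC50 is the mean of five experiments. Where an IC50 was not reached at the highest concentration tested (100), that IC50 was taken as greater than 100.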

[4] = Octanol/water partition coefficient, log P of the compound; format: physicochemical
[5] = Permeability by PAMPA method; format: ADME; details: read-out: Peff
Method in brief: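 PAMPA-BBB assay. A PVDF filter was coated with porcine brain lipid in dodecane (20 mg/mL). Compound at 100 µg/mL in PBS pH 7.4/ethanol 70:30 was placed in the donor wells, with the same buffer in the acceptor wells. Plates were incubated 240 min at 25 °C, and acceptor concentration was read by UV-vis at five wavelengths, four wells, ≥3 runs, mean ± SD. Ten reference drugs validated each run.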

[6] = molecular target: Amine oxidase [flavin-containing] B (Homo sapiens) (UniProt P27338); assay: Reversible inhibition of human recombinant MAOB expressed in BTI-TN-5B1-4 cells assessed as AUF/t ratio at 2.5 nM by effective dilution method relative to untreated control; set-up: scale not given: the % may be the effect or the level left; details: BTI-TN-5B1-4, human
[7] = molecular target: T1, Amine oxidase [flavin-containing] B; assay: Inhibition of human recombinant MAOB expressed in BTI-TN-5B1-4 cells using p-tyramine substrate assessed as reduction in H2O2 production at 100 uM; format: cell-based; details: bti-tn-5b1-4, 100 µM
Method in brief: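 Microsomal hMAO-B from BTI-TN-5B1-4 insect cells infected with recombinant baculovirus. Enzyme, dosed to oxidise 165 pmol p-tyramine/min, was preincubated with drug in 0.05 M sodium phosphate pH 7.4 (DMSO ≤1%) for 15 min at 37 °C. Reaction started with Amplex Red, 1 U/mL HRP and 1 mM p-tyramine. Resorufin fluorescence (ex 545/em 590 nm) read over 15 min at 37 °C, minus enzyme-free background, versus vehicle control.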

[8] = molecular target: T2, Amine oxidase [flavin-containing] A; assay: Reversible inhibition of human recombinant MAOA expressed in BTI-TN-5B1-4 cells assessed as AUF/t ratio at 20 nM by effective dilution method relative to untreated control; format: cell-based; set-up: scale not given: the % may be the effect or the level left; details: BTI-TN-5B1-4, human; read-out: Activity

| Structure (SMILES) | IC50 ([1]; read-out: IC50) | IC50 ([2]; bti-tn-5b1-4) | inhibition (INH) [3] | Ratio IC50 (Homo sapiens) | logP [4] | Papp [5] | IC50 ([2]; read-out: IC50) | activity at 0.0025 µM [6] | IC50 ([1]; bti-tn-5b1-4) | inhibition (INH) [7] | activity at 0.02 µM [8] |
| --- | --- | --- | --- | --- | --- | --- | --- | --- | --- | --- | --- |
| Cc1ccc2oc(=O)c(-c3cccc([N+](=O)[O-])c3)cc2c1 | 6 nM | Not Active | Not Active | > 16700 | 4.1 | – | – | – | – | – | – |
| Cc1ccc2oc(=O)c(-c3ccc(N)cc3)cc2c1 | 4.1 nM | Not Active | Not Active | > 25000 | 3.24 | – | – | – | – | – | – |
| Cc1ccc2oc(=O)c(-c3ccc([N+](=O)[O-])cc3)cc2c1 | 2.1 nM | – | – | 2090 | 4.12 | 10.5 ×10⁻⁶ cm/s | 4180 nM | 80% | – | – | – |
| Cc1ccc2oc(=O)c(-c3ccccc3[N+](=O)[O-])cc2c1 | 5520 nM | Not Active | Not Active | > 18 | 4.07 | – | – | – | – | – | – |
| Cc1ccc2oc(=O)c(-c3ccccc3N)cc2c1 | 2170 nM | Not Active | Not Active | > 46 | 3.6 | – | – | – | – | – | – |
| O=C(NCCN1CCOCC1)c1ccc(Cl)cc1 [MOCLOBEMIDE] | – | – | – | – | 1.68 | – | – | – | Not Active | Not Active | – |
| C#CCN(C)[C@H](C)Cc1ccccc1 [SELEGILINE] | – | – | – | – | – | – | – | – | – | – | 8.51% |
| Cc1ccc2oc(=O)c(-c3cccc(N)c3)cc2c1 | 2.2 nM | Not Active | Not Active | > 50000 | 3.21 | – | – | – | – | – | – |
